Published values from different studies.
KMT5A: N-lysine methyltransferase KMT5A (KMT5A, Homo sapiens, UniProt Q9NQR1)
PRKCB: Protein kinase C beta type (PRKCB, Homo sapiens, UniProt P05771)
CCKAR: Cholecystokinin receptor type A (CCKAR, Homo sapiens, UniProt P32238)
LATS1: Serine/threonine-protein kinase LATS1 (LATS1, Homo sapiens, UniProt O95835)

`Cc1ccc(Nc2nccc(N(C)c3ccc4c(C)n(C)nc4c3)n2)cc1S(N)(=O)=O` gave an inhibition of -7% (cAMP-dependent protein kinase catalytic subunit alpha (PRKACA, Bos taurus, UniProt P00517); enzyme activity; inhibitor; 0.3 µM).
With `O=C(O)c1ncccc1O` the inhibition was about 50% (Neutrophil collagenase (MMP8, Homo sapiens, UniProt P22894); enzyme activity; inhibitor; fluorescence; 1 mM).
`Cc1cc(-c2ccc(/N=N/c3ccc4c(S(=O)(=O)O)cc(S(=O)(=O)O)c(N)c4c3O)c(C)c2)ccc1/N=N/c1ccc2c(S(=O)(=O)O)cc(S(=O)(=O)O)c(N)c2c1O` gave an inhibition of 78% (KMT5A; cell-free assay; 10 µM).
`CSc1nc(C)c(-c2ccnc(Nc3ccc(N4CCOCC4)cc3)c2)[nH]1` has an inhibition of 1.3% (PRKCB; enzyme activity; inhibitor; 10 µM).
The inhibition of `CN(C)c1ccc(C(=C2C=CC(=[N+](C)C)C=C2)c2ccc(N(C)C)cc2)cc1` is reported as 97% (KMT5A; cell-free assay; 10 µM).
The inhibition of `COc1cc(NC(C)=O)c(Cl)cc1C(=O)Nc1nccs1` is reported as -9.3% (CCKAR; cell-free assay; 10 µM).
The inhibition of `O=C1C=CC(=O)c2c(O)cccc21` is reported as 19% (KMT5A; cell-free assay; 10 µM).
`O=C1N=C(N2CCCCN2)S/C1=C\c1ccc(F)cc1O` gave an inhibition of 10% (CCKAR; ligand displacement; radioligand; 10 µM).
`COc1cc(-c2cc(-c3ccc(N4CCNCC4)cc3)cnc2N)cc(OC)c1OC` has an inhibition of 94% (Tyrosine-protein kinase ABL1 (ABL1, Homo sapiens, UniProt P00519, E255K); enzyme activity; inhibitor; 1 µM).
`CCN1CCN(Cc2ccc(NC(=O)c3ccc(C)c(/C=C/c4cnc5[nH]ccc5c4OC)c3)cc2C(F)(F)F)CC1` gave an inhibition of 0.239% (Serine/threonine-protein kinase greatwall (MASTL, Homo sapiens, UniProt Q96GX5); target engagement in cells; inhibitor; chemoproteomics; A-375; 0.5 µM).
For `Oc1cccc(Nc2nc(-c3ccc(F)cc3F)cs2)c1`, the inhibition was 0.9% (5-hydroxytryptamine receptor 3A (HTR3A, Homo sapiens, UniProt P46098); ligand displacement; radioligand; 10 µM).
`O=C(Oc1cc(O)cc2c1C[C@@H](OC(=O)c1cc(O)c(O)c(O)c1)[C@@H](c1cc(O)c(O)c(O)c1)O2)c1cc(O)c(O)c(O)c1` gave an inhibition of 6% (KMT5A; cell-free assay; 10 µM).
With `Ic1cccc2cnccc12` the inhibition was -2% (Nicotinamide phosphoribosyltransferase (NAMPT, Homo sapiens, UniProt P43490); enzyme activity; inhibitor; 10 µM).
For `CCCCCCCCCCCCCCCc1cccc(O)c1C(=O)O`, the inhibition was about 60% (Histone acetyltransferase p300 (EP300, Homo sapiens, UniProt Q09472); enzyme activity; inhibitor; fluorescence; 52 µM).
`O=C(c1ccc(F)cc1)N(Cc1ccccc1)C1CCCCC1` has an inhibition of 13% (Alpha-2A adrenergic receptor (ADRA2A, Homo sapiens, UniProt P08913); cell-free assay; 10 µM).
With `COc1cc(NC(C)CCCN)c2ncccc2c1` (stereo not drawn) the inhibition was 28% (KMT5A; cell-free assay; 10 µM).
The inhibition of `COc1cc(-c2cc(-c3ccc(N4CCNCC4)cc3)cnc2C)cc(OC)c1OC` is reported as 4% (LATS1; enzyme activity; inhibitor; 0.1 µM).
With `Cn1cncc1C1=CN(c2ncnc3[nH]cnc23)CCS1` the inhibition was 96.1% (LATS1; enzyme activity; inhibitor; radiometric; 2 µM).
The inhibition of `O=C1C=C2CC3(O)COc4c(ccc(O)c4O)C3=C2C=C1O` (stereo not drawn) is reported as 8% (KMT5A; cell-free assay; 10 µM).
The inhibition of `CN(C)C1CCN(CC#Cc2nn(C3CCCC3)c3nc(NCc4ccccc4)ncc23)C1` (stereo not drawn) is reported as 12% (cAMP-dependent protein kinase catalytic subunit alpha (PRKACA, Homo sapiens, UniProt P17612); enzyme activity; inhibitor; FRET; 10 µM).
With `CCN(CC)CCNC(=O)c1c(C)[nH]c(/C=C2\C(=O)Nc3ccc(F)cc32)c1C` the inhibition was 1% (cAMP-dependent protein kinase catalytic subunit alpha (PRKACA, Bos taurus, UniProt P00517); enzyme activity; inhibitor; 10 µM).
The inhibition of `O=C(c1ccc(Cl)cc1)N(Cc1ccccc1)C1CCCCC1` is reported as -9.6% (CCKAR; cell-free assay; 10 µM).
`COc1cc2ncnc(Nc3ccc(Oc4ccccc4)cc3C)c2cc1OC` gave an inhibition of 7% (PRKCB; enzyme activity; inhibitor; 1 µM).
For `O=C(O)CCCCCCCCCCCC[C@@H]1C=CCC1`, the inhibition was -10% (KMT5A; cell-free assay; 10 µM).
The inhibition of `CCN(c1cc(C#CCN2CCOCC2)cc(C(=O)NCc2c(C)cc(C)[nH]c2=O)c1C)[C@H]1CC[C@H](N(C)CCOC)CC1` is reported as 6% (Protein arginine N-methyltransferase 6 (PRMT6, Homo sapiens, UniProt Q96LA8); enzyme activity; inhibitor; 1 µM).
`O=C(O)c1cc(O)c2c(c1)[C@H]([C@H]1c3cc(C(=O)O)cc(O)c3C(=O)c3c(O[C@@H]4O[C@H](CO)[C@@H](O)[C@H](O)[C@H]4O)cccc31)c1cccc(O[C@@H]3O[C@H](CO)[C@@H](O)[C@H](O)[C@H]3O)c1C2=O` has an inhibition of 23% (KMT5A; cell-free assay; 10 µM).
`COc1ccc(C(=O)c2coc3c2C(=O)C(=O)C=C3)cc1` gave an inhibition of at least 100% (Peptide deformylase, mitochondrial (Homo sapiens, UniProt Q9HBH1); enzyme activity; inhibitor; 100 µM).
